# Rows were chosen to be rich in hits. Some 4.2% of all compounds tested hit in one or more screens of this group.
# Lipid droplet – modulators of hepatic lipid droplet formation; 240,000 compounds, 0.4% hits; inhibition, % at 6.5 µM; AML12 mouse hepatocytes, oleate lipid droplets, BODIPY imaging; AID 1656;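 active = lipid droplet intensity inhibited by at least 50%, with more than 500 cells counted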
#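 Assay system: AML12 mouse liver cells | Compound dosing: One dose, 6.5 µM compound | Read-out basis: Droplet intensity reduction, % inhibition | Measured by: Fluorescence imaging, 20x objective, two fields per well | Schedule: Overnight treatment with compound plus oleate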
# CHOP UPR activ – activators of apoptotic arm of unfolded protein response (CHOP) | activation, % at 10 µM | 330,000 compounds, 0.34% hits | CHO-CHOP luciferase reporter, UPR activation, luminescence; percent of tunicamycin response over DMSO baseline;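 active = at 10 µM dose, activation of 40% or more, normalized to positive control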;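 also: 100% = tunicamycin at 10 µg/mL and 0% = DMSO alone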
#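 measured by = luciferase luminescence | assay system = CHO-CHOP cells, stable luciferase reporter of PERK-eIF2a-CHOP signalling | amount = 500 reporter cells seeded per well | timing = 6 h compound exposure at 37 °C after overnight seeding | controls = positive tunicamycin 10 µg/mL, negative DMSO alone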
# ANO1 activ – activators or potentiators of mouse TMEM16A chloride channel; Q8BHY3; HEK293 TMEM16A/YFP-H148Q/I152L, iodide quench fluorescence; hits give low values; B-score at 10 µM; 340,000 compounds, 0.3% hits; AID 623877;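 active = fluorescence-ratio B-score plate-corrected deviation score at least 3 library SD below zero, with starting fluorescence score within 5 deviations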;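 also: channel opened by trigger with iodide after compound preincubation; score built on the fluorescence ratio of max minus min over baseline; more negative score means more quench and so TMEM16A activation or potentiation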
# ANO1 block – mouse TMEM16A channel inhibition, primary screen; Q8BHY3; HEK293 TMEM16A/YFP iodide influx fluorescence, ionomycin; normalized B-score (activity score, 25-100; higher = stronger inhibition) at 10 µM; 310,000 compounds, 1.2% hits; AID 588511;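 active = ratio plate-corrected score three or more library SD toward inhibition, starting fluorescence score within five deviations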;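 also: score derived from kinetic fluorescence span divided by baseline fluorescence per well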
# XBP1 UPR activ – activators of adaptive arm of unfolded protein response (XBP1); CHO-XBP1 luciferase reporter, IRE1-XBP1 UPR activation, luminescence; percent of tunicamycin response, DMSO as zero; activation, % at 20 µM; 330,000 compounds, 0.33% hits;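 active = versus positive control, 20 µM dose yields 30% or more activation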;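 also: 100% = tunicamycin at 10 µg/mL and 0% = DMSO only wells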
#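 Material: CHO-XBP1 cells stably carrying IRE1-XBP1-driven luciferase reporter | Medium: F12 with 10% serum | Compound dosing: 20 µM single concentration, DMSO 1% | Incubation: Overnight seeding at 37 °C, 6 h compound treatment at 37 °C | Detection: Steady-Glo luminescence read | Read-out basis: % activation of reporter signal versus tunicamycin and DMSO controls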
# CHOP inhibitor – inhibitors of CHOP induction in ER stress response; CHO-K1 CHOP-promoter luciferase, tunicamycin-induced, 15-18 h; AID 2732; inhibition, % at 10 µM; 220,000 compounds, 3.8% hits;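 active = compounds that reduced the stress-induced luciferase reporter signal by more than about 70% of percent inhibition, limit read from the data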;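 also: 0% = tunicamycin plus vehicle and 100% = wells without tunicamycin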
# TMEM16A reconf – reconfirmed blocker of mouse TMEM16A calcium-activated chloride channel. HEK293 TMEM16A/YFP-H148Q, iodide quench fluorescence; ionomycin added to raise cell calcium. 2,300 compounds, 39% hits. inhibition, % at 10 µM. shares compounds with ANO1 block;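 active = mean duplicate percent inhibition, scaled so buffer wells are 0 and the reference blocker 100, over three buffer SD above buffer mean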
# HEK293 Ca mobil – counter-screen for TMEM16A inhibitors: effect on calcium mobilization. shares compounds with ANO1 block. TMEM16A/YFP HEK293, Fluo4 calcium mobilization. calcium response (% of ionomycin), % at 10 µM. 2,300 compounds, 2% hits. AID 652231;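 active = duplicate-averaged calcium signal over 20% of the ionomycin maximum, relative to buffer baseline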;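 also: each well's signal is peak minus trough fluorescence divided by its pre-addition baseline; 0% = buffer wells and 100% = ionomycin wells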
# YFP-HEK293 quench – parental YFP-HEK293 iodide quench counter-screen activity; YFP ratio F(max-min)/F0 at 10 µM; AID 652233; shares compounds with ANO1 block; 2,300 tested, under 10 active; ionomycin;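 active = yellow fluorescent protein signal ratio exceeding the buffer control mean by over 5 SD of those controls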;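 also: ratio is mean of duplicate wells from kinetic YFP trace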
# ClC-1 inh – blocks the rat ClC-1 voltage-dependent chloride channel | CHO ClC-1-YFP, iodide influx fluorescence quench; iodide control reads 0, buffer control 100 | shares compounds with ANO1 block | AID 652236 | 2,300 tested, under 10 active | ratio percent, % at 10 µM;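 active = duplicate-mean ratio percent above the mean of iodide-only control wells, which defines zero, plus 5 of their SD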;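 also: higher percent means stronger block of ClC-1 iodide influx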
# Starred values were filed as active, the others as inactive; i = inactive; . = no result shown.
SMILES,Lipid droplet,CHOP UPR activ,ANO1 activ,ANO1 block,XBP1 UPR activ,CHOP inhibitor,TMEM16A reconf,HEK293 Ca mobil,YFP-HEK293 quench,ClC-1 inh
COC(=O)c1sc(NC(=O)C2CCCO2)c(C(=O)OC)c1C (stereo not given),2,1,i,25*,2,-73,i,i,-1.2,-17
CCC(Cc1ccccc1)NC(=O)CCNS(=O)(=O)c1cc(Br)cnc1N (stereo not given),-13,2,i,i,-3,.,.,.,.,.
CC(C)NC(=O)CN1C(=O)c2cccc3cccc1c23,-7,1,i,i,-6,.,.,.,.,.
COc1ccccc1C(=O)NCCCN1CCCC1=O,-11,-2,i,25*,-2,-19,i,i,-1.1,-16
COc1ccc(CCN2C(=O)CSC2=Nc2ccc(C(C)C)cc2)cc1OC,-14,8,i,100*,2,55,53%*,i,-0.94,-28
Cc1cc(C(=O)COc2ccc(-c3nnco3)cc2)c(C)n1Cc1ccccc1,.,-3,i,100*,-3,38,18%*,i,-0.84,-16
Cc1ccccc1Cn1c(C(=O)OC(C)C)cc2c1ccn2C,.,3,i,i,0,51,.,.,.,.
Cc1ccc(C2(C)NC(=O)N(CC(=O)Nc3ccccc3C(=O)NC3CCCC3)C2=O)cc1 (stereo not given),.,1,i,i,-1,.,.,.,.,.
COC(=O)C1OCOC2C(C(=O)OC)OCOC12 (stereo not given),.,.,i,.,.,.,.,.,.,.
CC(=O)N1C(=O)C(=C2C=C(C)OC(C)=C2)c2ccccc21,.,0,i,i,-2,61,28%*,i,-0.85,0
COCCN(C(=S)Nc1ccc(C(C)C)cc1)C(C)c1cccs1 (stereo not given),-23,0,i,25*,-2,18,i,i,-0.85,-13
CC(Oc1cccc(Cl)c1)C(=O)Nc1cc(Cl)ccc1N1CCOCC1 (stereo not given),.,0,i,i,-3,.,.,.,.,.
Cc1cc(Nc2ccccc2Cl)nc(-c2ccccc2O)n1,10,-1,i,i,-6,.,.,.,.,.
COc1ccc(-n2nc(C(=O)NCC(=O)NCCc3ccc(OC)c(OC)c3)c3ccccc3c2=O)cc1Cl,31,0,i,25*,-1,.,i,i,-1.3,-4
CC(C)Sc1nc2c(c(=O)[nH]c(=O)n2C)n1Cc1ccc(Cl)cc1,.,-3,i,i,2,47,.,.,.,.
CNCCCOc1ccc(C(C)(C)c2ccccc2)cc1,-2,.,.,.,.,-31,.,.,.,.
C1CCC(NC2=NCCC2)CC1,.,-1,i,100*,1,-1,i,i,-1.1,-4
O=C(NCCSCc1c(F)cccc1Cl)Nc1ccccc1,.,3,i,i,1,.,.,.,.,.
CC(=O)c1ccc(-c2ccc(C(=O)Nc3nc(C)c(C(C)=O)s3)o2)cc1,.,-2,i,.,-3,.,.,.,.,.
Cc1cc(C)c(C#N)c(SCC2COc3ccccc3O2)n1 (stereo not given),.,1,i,100*,1,50,i,i,-1.2,-10
COc1ccc(-c2noc(CN(C(=O)c3cccs3)C(C)C)n2)cc1,.,0,i,100*,0,5,i,i,-0.96,1

# Source: PubChem BioAssay
